In ChEMBL document CHEMBL4706601, “The endocannabinoid system dual-target ligand N-cycloheptyl-1,2-dihydro-5-bromo-1-(4-fluorobenzyl)-6-methyl-2-oxo-pyridine-3-carboxamide improves disease severity in a mouse model of multiple sclerosis” (Eur J Med Chem, 2020):

Legend:
[1] = molecular target: T1, Fatty-acid amide hydrolase 1 (Homo sapiens, UniProt O00519); test: Inhibition of FAAH in human U937 cells using [ethanolamine-1-3H]AEA as substrate preincubated for 15 mins followed by substrate addition and measured after 15 mins by liquid scintillation spectroscopy; assay type: cell-based, U-937
T1 sequence (O00519 whole entry): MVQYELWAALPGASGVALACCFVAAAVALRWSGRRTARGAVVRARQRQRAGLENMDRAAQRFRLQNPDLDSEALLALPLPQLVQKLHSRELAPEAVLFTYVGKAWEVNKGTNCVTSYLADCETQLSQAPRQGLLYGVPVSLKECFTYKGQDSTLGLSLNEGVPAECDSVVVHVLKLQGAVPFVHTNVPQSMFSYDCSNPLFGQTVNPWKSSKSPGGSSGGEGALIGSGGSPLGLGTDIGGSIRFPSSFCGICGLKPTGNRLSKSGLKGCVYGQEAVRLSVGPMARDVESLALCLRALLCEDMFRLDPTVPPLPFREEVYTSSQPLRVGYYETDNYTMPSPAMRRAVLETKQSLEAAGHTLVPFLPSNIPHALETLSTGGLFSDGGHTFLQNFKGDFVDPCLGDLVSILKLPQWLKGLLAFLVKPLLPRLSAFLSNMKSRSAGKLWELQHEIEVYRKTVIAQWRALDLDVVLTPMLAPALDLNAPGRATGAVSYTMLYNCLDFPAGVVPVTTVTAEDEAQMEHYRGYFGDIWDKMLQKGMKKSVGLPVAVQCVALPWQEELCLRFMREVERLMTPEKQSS
Outline: (§1)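 Intact U937 cells, 10^6 per condition, pre-incubated with compound 15 min at 37 °C with shaking (screen at 10 μM; full curves for hits). Substrate: 1 μM AEA with 1 nM [3H]AEA (FAAH) or 10 μM 2-OG with 5 nM [3H]2-OG (MAGL), 15 min at 37 °C. Stopped with CHCl3:MeOH 1:1, aqueous tritium counted; mean ± SD, ≥3 experiments in triplicate.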

[2] = molecular target: T2, Cannabinoid receptor 2 (Homo sapiens, UniProt P34972); test: Inverse agonist activity at human CB2R expressed in CHO cell membranes after 90 mins by [35S]GTPgammaS assay; assay type: functional, Membrane
T2 sequence (P34972 whole entry): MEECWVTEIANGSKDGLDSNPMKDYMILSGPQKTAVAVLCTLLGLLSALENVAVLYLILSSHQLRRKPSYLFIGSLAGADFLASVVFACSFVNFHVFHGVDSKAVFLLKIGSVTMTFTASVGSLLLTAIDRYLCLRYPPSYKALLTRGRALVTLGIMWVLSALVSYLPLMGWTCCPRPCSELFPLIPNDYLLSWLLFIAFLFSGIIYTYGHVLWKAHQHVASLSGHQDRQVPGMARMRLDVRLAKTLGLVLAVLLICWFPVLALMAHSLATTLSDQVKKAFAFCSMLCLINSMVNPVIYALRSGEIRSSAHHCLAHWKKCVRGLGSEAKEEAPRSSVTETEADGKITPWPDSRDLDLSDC
Outline: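 In-house CHO membranes expressing hCB1 or hCB2 (10 µg) in 50 mM Tris-HCl, 3 mM MgCl2, 0.2 mM EDTA, 100 mM NaCl, 0.5% fatty-acid-free BSA, pH 7.4, with 10 μM GDP and 0.1 nM [35S]GTPγS. Incubated 90 min at 30 °C; antagonist pre-incubated 30 min. Nonspecific binding with 10 μM GTPγS; bound label by filtration and counting; ≥3 experiments in triplicate.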

[3] = molecular target: T3, Lysophosphatidylserine lipase ABHD12 (Homo sapiens, UniProt Q8N2K0); test: Inhibition of human ABHD12 expressed in HEK293 cells using 2-OG as substrate preincubated for 30 mins followed by substrate addition and measured after 5 mins by liquid scintillation spectroscopy; assay type: cell-based
T3 sequence (Q8N2K0 whole entry): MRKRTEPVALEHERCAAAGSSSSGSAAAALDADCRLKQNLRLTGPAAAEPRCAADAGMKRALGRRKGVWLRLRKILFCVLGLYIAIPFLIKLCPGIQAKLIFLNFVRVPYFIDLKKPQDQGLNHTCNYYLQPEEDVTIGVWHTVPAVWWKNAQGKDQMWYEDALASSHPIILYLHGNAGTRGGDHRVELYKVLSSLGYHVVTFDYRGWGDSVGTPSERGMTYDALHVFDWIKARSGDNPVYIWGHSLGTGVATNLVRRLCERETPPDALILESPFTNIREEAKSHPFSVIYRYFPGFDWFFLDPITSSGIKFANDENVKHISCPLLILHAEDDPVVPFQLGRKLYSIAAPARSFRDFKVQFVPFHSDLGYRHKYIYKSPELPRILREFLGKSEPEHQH
Outline: (§2)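 Homogenates (40 µg) from HEK293 stably expressing hABHD6 or hABHD12 pre-incubated with compound 30 min at 37 °C in […], 0.1% BSA, pH 7.6; then 10 μM 2-OG for 5 min at 37 °C. Aqueous phase tritium counted after CHCl3:MeOH stop; no-enzyme blanks and non-transfected HEK293 hydrolysis subtracted. Controls WWL70 10 μM, THL 20 μM.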

[4] = molecular target: T2, Cannabinoid receptor 2; test: Displacement of [3H]CP55940 from recombinant human CB2R expressed in CHO cell membranes incubated for 90 mins; set-up: species or system Membrane
[5] = molecular target: T4, Cannabinoid receptor 1 (Homo sapiens, UniProt P21554); test: Displacement of [3H]CP55940 from recombinant human CB1R expressed in CHO cell membranes incubated for 90 mins; set-up: species or system Membrane
T4 sequence (P21554 whole entry): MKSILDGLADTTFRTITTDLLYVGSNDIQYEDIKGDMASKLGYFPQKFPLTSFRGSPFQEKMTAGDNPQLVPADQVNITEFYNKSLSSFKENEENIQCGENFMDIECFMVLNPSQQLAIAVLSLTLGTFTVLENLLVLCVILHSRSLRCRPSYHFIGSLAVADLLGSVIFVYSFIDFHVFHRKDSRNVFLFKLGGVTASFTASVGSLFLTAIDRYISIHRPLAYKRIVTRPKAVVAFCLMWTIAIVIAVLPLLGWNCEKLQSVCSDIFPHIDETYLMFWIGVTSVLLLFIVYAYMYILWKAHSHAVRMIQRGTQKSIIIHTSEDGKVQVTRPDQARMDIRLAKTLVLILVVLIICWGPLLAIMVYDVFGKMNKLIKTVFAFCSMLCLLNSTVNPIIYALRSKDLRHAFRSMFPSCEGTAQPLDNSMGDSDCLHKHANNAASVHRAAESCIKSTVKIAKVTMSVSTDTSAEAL

[6] = molecular target: T4, Cannabinoid receptor 1; test: Partial agonist activity at human CB1R expressed in CHO cell membranes after 90 mins by [35S]GTPgammaS assay; assay type: functional, Membrane
Outline: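 Membranes from CHO cells stably expressing hCB1 (10 µg), in 50 mM Tris-HCl, 3 mM MgCl2, 0.2 mM EDTA, 100 mM NaCl, 0.5% fatty-acid-free BSA, pH 7.4, with 10 µM GDP and 0.1 nM [35S]GTPγS. Compounds added at several concentrations. Incubated 90 min at 30 °C, then rapid filtration and radioactivity counting. Non-specific binding measured with 10 µM GTPγS.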

[7] = molecular target: T5, Monoacylglycerol lipase ABHD6 (Homo sapiens, UniProt Q9BV23); test: Inhibition of human ABHD6 expressed in HEK293 cells using 2-OG as substrate preincubated for 30 mins followed by substrate addition and measured after 5 mins by liquid scintillation spectroscopy; assay type: cell-based; outline: as §2
T5 sequence (Q9BV23 whole entry): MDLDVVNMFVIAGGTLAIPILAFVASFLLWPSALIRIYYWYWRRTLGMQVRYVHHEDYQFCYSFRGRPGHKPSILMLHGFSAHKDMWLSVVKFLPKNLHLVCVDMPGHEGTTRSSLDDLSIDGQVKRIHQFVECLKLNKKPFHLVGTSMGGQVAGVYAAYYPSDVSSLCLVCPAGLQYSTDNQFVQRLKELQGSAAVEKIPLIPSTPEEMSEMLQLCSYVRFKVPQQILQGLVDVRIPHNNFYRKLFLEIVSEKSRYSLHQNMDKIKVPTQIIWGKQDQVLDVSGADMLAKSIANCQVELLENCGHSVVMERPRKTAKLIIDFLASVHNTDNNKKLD

[8] = molecular target: T6, Monoglyceride lipase (Homo sapiens, UniProt Q99685); test: Inhibition of MAGL in human U937 cells using [glycerol-1,2,3-3H]2-OG as substrate preincubated for 15 mins followed by substrate addition and measured after 15 mins by liquid scintillation spectroscopy; assay type: cell-based, U-937; outline: as §1
T6 sequence (Q99685 whole entry): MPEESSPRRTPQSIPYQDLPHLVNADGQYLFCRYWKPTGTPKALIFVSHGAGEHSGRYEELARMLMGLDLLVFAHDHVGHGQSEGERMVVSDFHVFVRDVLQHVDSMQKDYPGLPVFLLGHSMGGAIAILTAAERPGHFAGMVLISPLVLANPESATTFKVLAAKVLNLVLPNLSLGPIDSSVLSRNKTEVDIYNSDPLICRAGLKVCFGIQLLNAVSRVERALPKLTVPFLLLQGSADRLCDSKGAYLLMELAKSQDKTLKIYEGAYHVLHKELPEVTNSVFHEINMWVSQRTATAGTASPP

Cc1c(-c2ccc(F)cc2)cc(C(=O)NC2CCCCCC2)c(=O)n1Cc1ccc(F)cc1
IC50 [1]: 530 nM | EC50 [2]: 6.45 nM | IC50 [3]: 600 nM | Ki [4]: 28.9 nM | Ki [5]: 49.3 nM | EC50 [6]: 120 nM | IC50 [7]: > 10000 nM | IC50 [8]: > 10000 nM
